High-throughput results from PubChem BioAssay.
TAAR1 antag = human TAAR1 antagonists, primary screen, Fluo-8 calcium fluorescence, CHO RD-HGA16 cells. inhibition, % at 3 µM. 360,000 compounds, 1.5% hits. Trace amine-associated receptor 1 (Homo sapiens), Q96RJ0. antagonist. AID 624466, 2012;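 active = inhibition above a per-plate cutoff, the mean inhibition of test compounds on that plate plus 3 SD, cut at about 49% in these data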
Target sequence (Q96RJ0 whole entry, looked up): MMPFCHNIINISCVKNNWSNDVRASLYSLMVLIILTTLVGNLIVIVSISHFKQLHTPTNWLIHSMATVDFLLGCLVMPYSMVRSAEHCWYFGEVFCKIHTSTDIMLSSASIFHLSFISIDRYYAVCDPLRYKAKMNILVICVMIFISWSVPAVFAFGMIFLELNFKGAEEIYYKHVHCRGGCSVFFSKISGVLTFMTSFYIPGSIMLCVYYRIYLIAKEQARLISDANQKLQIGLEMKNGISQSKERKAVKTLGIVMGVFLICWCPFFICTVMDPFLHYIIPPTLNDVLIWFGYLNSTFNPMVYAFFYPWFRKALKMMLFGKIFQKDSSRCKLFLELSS
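Test system – hTAAR1-expressing CHO RD-HGA16 cells, Gα16-coupled · Reagent – β-PEA at EC80 concentration, post-compound challenge · Compound dosing – 3 µM, single point · Timing – 140 s kinetic read after compound, 140 s after agonist · Detection – Fluo-8 intracellular calcium dye fluorescence, real-time kinetic reads · Control set – DMSO and EC80 PEA controls · Repeats – n of 1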
OX1R antag-1 = antagonists of human orexin 1 receptor (OX1R); Orexin/Hypocretin receptor type 1 (Homo sapiens), O43613; OX1R-expressing cells, FRET antagonist read-out; inhibition, % at 6.6 µM; 330,000 compounds, 1.8% hits; AID 485270, 2010; in the data active = inhibition mostly above about 38%, no sharp cut-off; inactive = mostly below about 40%
CHO parental Ca = ATP-evoked calcium signal inhibitors, parental CHO, primary screen, counter-screen for OX1R antagonist project, cell-based, fluorescence, Fluo-8 calcium dye; parental CHO-K1, ATP-induced calcium, Fluo-8 fluorescence; inhibition, % at 5.6 µM; 330,000 compounds, 0.63% hits; AID 463079, 2010;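 active = inhibition above that plate's mean sample inhibition plus 3 SD, cut at about 26% in these data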
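Assay system: untransfected parental CHO cell line. Also added: ATP agonist challenge. Dosing: one dose, 5.6 µM nominal. Measured by: Fluo-8 fluorescence. Read-out: % inhibition. Benchmarks: ATP wells versus no-ATP DMSO wells. Repeats: no replicates.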
TAAR1 ag = human TAAR1 agonists, primary screen, Fluo-8 calcium fluorescence, CHO RD-HGA16 cells. vehicle wells 0%, saturating PEA agonist 100%. Trace amine-associated receptor 1 (Homo sapiens), Q96RJ0. AID 624467, 2012. 360,000 compounds, 0.99% hits. activation, % at 3 µM;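 active = activation above the mean activation of all test compounds in the run plus 3 SD, cut at about 38% in these data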
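Assay system: CHO-derived RD-HGA16 cells with stable Gα16 and human TAAR1; timing: 17-24 h seeding, 75 min 37 °C dye, 30 min RT; read-out: % activation from peak over basal fluorescence ratio, DMSO-to-PEA scaled; measured by: kinetic Fluo-8 calcium fluorescence; benchmarks: low control DMSO, high control PEA (EC100); doses: 3 µM single concentration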
GPR7 antag = GPR7 receptor antagonists, primary screen, cell-based, fluorescence, single concentration; Neuropeptides B/W receptor type 1 (Homo sapiens), P48145; GPR7-expressing cells, fluorescence antagonist assay; inhibition, % at 4.4 µM; 290,000 compounds, 1.1% hits; in the data active = inhibition above about 16%, passing the limit was not always enough;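 note: cells stimulated with the agonist NPW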
Target sequence (P48145 whole entry, looked up): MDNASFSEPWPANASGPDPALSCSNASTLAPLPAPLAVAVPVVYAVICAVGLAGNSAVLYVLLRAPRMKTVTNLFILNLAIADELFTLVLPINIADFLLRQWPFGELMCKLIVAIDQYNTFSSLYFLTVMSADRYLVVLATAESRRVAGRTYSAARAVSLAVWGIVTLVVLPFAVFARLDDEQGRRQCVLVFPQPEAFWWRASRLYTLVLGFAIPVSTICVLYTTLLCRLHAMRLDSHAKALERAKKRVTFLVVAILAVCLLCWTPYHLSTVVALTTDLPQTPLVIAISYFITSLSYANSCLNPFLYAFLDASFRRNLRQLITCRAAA
OX1R antag-2 = OX1R (HCRTR1) antagonists, primary screen, fluorescence, CHO/OX1R cells, Fluo-8 calcium, orexin A; 330,000 compounds, 0.43% hits; AID 434989, 2010; inhibition, % at 5 µM; Fluo-8 calcium fluorescence;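 active = inhibition above its plate's threshold, mean inhibition of all tested compounds on the plate plus 3 SD, cut at about 37% in these data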
Each line names hits and unclear results; the compound was inactive in the other large screens. A selection: hits, their analogues and other compounds. The true share with any hit is near 4.5%.

CCC(=O)Nc1ccc(N/C(N)=N/c2nc(C)cc(C)n2)cc1	none
COc1ccccc1C1(CCNC(C)c2cccs2)CCOC(C(C)C)C1 (centres undefined)	GPR7 antag 20
CCN(Cc1ccc2c(c1)OCCO2)C(=O)CSc1nc(C)nc2sc(C)c(C)c12	TAAR1 antag 59 (no result: GPR7 antag)
Nc1nc(SCC(=O)c2ccc([N+](=O)[O-])cc2)n[nH]1	OX1R antag-1 49
COc1ccc(CCN2Cc3c(cccc3[N+](=O)[O-])C2=O)cc1OC	OX1R antag-1 38
CN(C)CCCNS(=O)(=O)c1ccc(N2CCC(c3ccc(Cl)cc3)=N2)cc1	GPR7 antag 41
CCn1c(O)c(/C=N/N=C/c2ccc(OC)cc2)c2cc(C3=NNC(=O)CC3)ccc21	none
Cc1ccc(S(=O)(=O)c2c(C)nn(C(C)(C)C)c2OC(=O)CC(C)C)cc1	CHO parental Ca 31
CC(C)(C)c1cc[n+](C2=C([O-])c3ccccc3C(=O)/C2=N\S(=O)(=O)c2ccccc2)cc1	OX1R antag-1 67.2
Cc1ccc2c(c1)CCCN2S(=O)(=O)c1cccc(C(=O)Nc2ccccc2C(=O)O)c1	OX1R antag-1 58
CCC(=O)Nc1ccccc1C(=O)OCC(=O)c1ccc2ccccc2c1	GPR7 antag 18.9
CC(=O)c1cccc(NC(=O)Nc2ccc3c(c2)N(C)C(=O)CS3)c1	TAAR1 antag 66
O=[N+]([O-])c1ccc(-c2nc(Nc3cccc(O)c3)c3ccccc3n2)cc1	TAAR1 antag 55
Cc1ccccc1S(=O)(=O)Cc1ccc(C(=O)NC2CCC(C)CC2)o1 (centres undefined)	none
CCOc1ccc(C(=O)Nc2ccc3c(c2)C(=O)NC3=O)cc1	none
COc1cc(NC(=O)C2CCCN(S(=O)(=O)c3cccc4nsnc34)C2)cc(OC)c1 (centres undefined)	OX1R antag-1 48
CCOc1ccc(C(=O)NCC(c2ccco2)N2CCc3ccccc3C2)cc1 (centres undefined)	none (no result: GPR7 antag)
Cc1cc(N/N=C/c2ccccc2F)nc(NCc2ccccc2)n1	none
Cc1cc(F)ccc1S(=O)(=O)N1CCCOC1CNC(=O)C(=O)NCCc1ccccc1 (centres undefined)	none
CCN1C(=O)N[C@H]2C[C@@H](c3ccccc3)[C@@H](C)[C@@H](C(=O)N3CCCC3)C[C@H]21	none (no result: OX1R antag-1, CHO parental Ca, GPR7 antag, OX1R antag-2)
O=C(CNC(=O)c1ccc2c(c1)OCO2)N/N=C(Br)/C=C/c1ccccc1	TAAR1 ag 41
CC1(C(=O)NCc2cccc3ccccc23)CCN1Cc1ccccc1OC(F)F (centres undefined)	none (no result: OX1R antag-1, CHO parental Ca, GPR7 antag, OX1R antag-2)
O=C(C1CCCN(c2ncnc3c2nc2n3CCCCC2)C1)N1CCN(c2cccc(Cl)c2)CC1 (centres undefined)	TAAR1 antag 88, TAAR1 ag 40
N=c1n(CC(=O)c2ccc(Br)cc2)c2ccccc2n1Cc1ccccc1	TAAR1 ag 37.9 (no result: GPR7 antag)
Cc1c(C(=O)OCC(=O)Nc2cccc(S(N)(=O)=O)c2)oc2c1ccc1ccccc12	OX1R antag-1 48.3
CN(CC(=O)Nc1ccc(F)c(F)c1)S(=O)(=O)c1cccc2nsnc12	OX1R antag-1 62.6
COc1ccc(-n2c(SCC(=O)Nc3ccccc3)nnc2-c2ccc(NS(=O)(=O)c3ccc(C)cc3)cc2)cc1	TAAR1 antag 53
CCCc1nnc(NC(=O)CN2C(=O)c3ccccc3C2=O)s1	none
CCCCn1c(N)c(N(CC(C)C)C(=O)CN2C(=O)NC3(CCC(C(C)(C)CC)CC3)C2=O)c(=O)[nH]c1=O (centres undefined)	none (no result: OX1R antag-1, CHO parental Ca, GPR7 antag, OX1R antag-2)
Brc1c(-c2ccccc2)nc2n1Cc1ccccc1-2	OX1R antag-1 64
CN(C)c1ccc(/C=C(\C#N)c2ccccc2)cc1	none (no result: TAAR1 antag, OX1R antag-1, CHO parental Ca, TAAR1 ag, OX1R antag-2)
CCN(CC(=O)Nc1c(F)cccc1F)C(=O)/C=C/c1ccc(Br)s1	none (no result: GPR7 antag)
Cn1cc([N+](=O)[O-])c(C(=O)NNC(=O)c2ccc([N+](=O)[O-])cc2Cl)n1	OX1R antag-1 44
COc1ccc(-c2nc3c4ccccc4ccn3c2Cc2ccccc2)cc1OC	none (no result: OX1R antag-1, CHO parental Ca, GPR7 antag, OX1R antag-2)
COc1ccc(C(=O)O/N=C(\N)c2ccc(OC)c(OC)c2)c(OC)c1	OX1R antag-1 63 (no result: TAAR1 antag, TAAR1 ag)
Cc1ccc(S(=O)(=O)Nc2nc3ccccc3nc2NCC2CCCO2)c(C)c1 (centres undefined)	none
COc1ccc(CNC(=O)c2oc3ccc(S(=O)(=O)N4CCOCC4)cc3c2C)cc1	TAAR1 antag 51
CN(C)CCCN(C(=O)c1ccc(S(=O)(=O)N2CCc3ccccc3C2)cc1)c1nc2c(F)cccc2s1	none
O=C(NC(NNc1ccc([N+](=O)[O-])cc1)(C(F)(F)F)C(F)(F)F)c1ccccc1Cl	none
OC(CNC1CCCCC1)COCCOc1ccc(Br)cc1 (centres undefined)	none
O=C(CSc1ncnc2[nH]ncc12)Nc1nc(-c2ccc(F)c(F)c2)cs1	TAAR1 antag 62, OX1R antag-1 52, CHO parental Ca 42, OX1R antag-2 45
COC(=O)[C@]12CCCCC=C1N(Cc1ccccc1)C(=O)[C@H](CC(=O)N1CCC(c3ccccc3)CC1)C2	TAAR1 antag 54 (no result: OX1R antag-1, CHO parental Ca, GPR7 antag, OX1R antag-2)
CN(Cc1ccccc1)C(=O)COC(=O)c1ccc(Br)o1	none (no result: GPR7 antag)
COc1ccc(NC(=O)CCC(=O)c2ccc(Cl)cc2)cn1	none (no result: GPR7 antag)
CCCOC(=O)c1ccc(NC(=O)c2ccccc2OC)cc1	OX1R antag-1 76
CC(C)(C)c1ccc(C(=O)N2CCC(=O)N(C(CO)Cc3ccccc3)CC2)cc1 (centres undefined)	TAAR1 ag 46
CC1(c2ccc([N+](=O)[O-])cc2)NC(=O)N(CC(=O)Nc2cccnc2Cl)C1=O (centres undefined)	TAAR1 ag 57 (no result: GPR7 antag)
O=C(Nc1ccc(S(=O)(=O)Nc2ccc(Cl)cc2)cc1)C1CCCO1 (centres undefined)	TAAR1 ag 41
Fc1cccc(Cc2c(-c3ccccc3)nc3ccc(Cl)cn23)c1	none (no result: OX1R antag-1, CHO parental Ca, GPR7 antag, OX1R antag-2)
O=C(O)CSCC(=O)Nc1ccc(-c2nc3ccccc3s2)cc1	none
CCCCn1nnc(NC(=O)c2ccc([N+](=O)[O-])cc2Cl)n1	OX1R antag-1 64
